# Shown are actives, neighbours in structure and some others; about 2.5% of the full set was active somewhere.
# B2AR ag: agonists of human beta-2 adrenergic receptor inducing internalization; AID 504454; response, % (test concentration not listed); P07550; Am2.2-beta2AR cells, FAP receptor internalization, flow cytometry; 340,000 compounds, 0.43% hits;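 active means response above a set limit, near 3 SD of response in nonfluorescent compounds, cut at about 42% in these data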
# Arr AP2 block: inhibitors of human beta-arrestin and AP2 interaction. inhibition, % at 10 µM. 340,000 compounds, 0.31% hits. AID 504490. FITC-arrestin peptide / GST-AP2 beads, flow cytometry; AP2 beta2 appendage carries R879A mutation;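 active means inhibition above a set limit, near 3 SD of compounds lacking own fluorescence, cut at about 54% in these data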;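 further: plate controls were DMSO wells for no effect and 5 µM unlabelled arrestin peptide for full effect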
#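 Assay system: GST-AP2 R879A bound to glutathione beads, E. coli-expressed; Medium: PBS with 0.05% Tween 20 and 0.1% BSA; Also added: fluorescein-tagged arrestin peptide at 50 nM final; Timing: 12 min plus 1 h, RT; Measured by: flow cytometry, FL1 (488/535 nm); Evaluation: percent drop in bead-associated FITC signal.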
# UHRF1 MBD2 ctr: blocks human UHRF1 binding to methylated DNA. AID 687016. 370,000 compounds, 0.75% hits. Q96T88. UHRF1 binding to methylated oligo, TR-FRET. inhibition, % at 4.4 µM; in the data active means inhibition above about 21%;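 further: UHRF1 SRA domain binding a hemimethylated CpG hairpin DNA probe; 0% = median of test compound wells and 100% = reference inhibitor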
# Rin1 Abl inh: blocks binding of human Rin1 to Abl; P00519+Q13671; inhibition, % at 7.35 µM; TR-FRET Rin1/Abl binding, biochemical; 360,000 compounds, 0.4% hits; in the data active means inhibition above about 5%, passing the limit was not always enough
# ABHD5 PLIN5 PPI: inhibitors of human ABHD5-perilipin-5 interaction | Q00G26+Q8WTS1 | Split G. princeps luciferase complementation, luminescence, 4 h | inhibition, % at 4 µM | 360,000 compounds, 0.78% hits;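 active means inhibition above the mean inhibition across every tested compound plus 3 SD, cut at about 22% in these data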;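 further: 0% = DMSO only wells and the 100% control is not disclosed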
# MBD2 inh: blocks human MBD2 binding to methylated DNA | Q9UBB5 | TR-FRET, MBD2 binding to methylated oligonucleotide | inhibition, % at 4.4 µM | 370,000 compounds, 0.31% hits; in the data active means inhibition above about 13%
# Target sequence (Q9UBB5 whole entry, looked up): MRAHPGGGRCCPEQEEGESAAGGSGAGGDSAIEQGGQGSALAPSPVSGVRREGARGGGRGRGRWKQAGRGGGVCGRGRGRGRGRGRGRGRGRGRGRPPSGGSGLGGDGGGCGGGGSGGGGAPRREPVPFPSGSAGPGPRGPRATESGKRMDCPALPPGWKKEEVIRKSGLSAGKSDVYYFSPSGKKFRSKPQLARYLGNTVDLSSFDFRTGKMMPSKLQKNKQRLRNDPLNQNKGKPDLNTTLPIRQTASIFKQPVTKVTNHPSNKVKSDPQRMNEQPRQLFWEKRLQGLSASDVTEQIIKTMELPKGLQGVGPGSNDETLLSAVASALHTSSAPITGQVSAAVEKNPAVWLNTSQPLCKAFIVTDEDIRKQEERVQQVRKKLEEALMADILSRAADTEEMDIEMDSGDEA
# Arr AP2 CP1: blocks beta-arrestin peptide binding to human AP2. shares compounds with Arr AP2 block. GST-AP2 beads, FITC arrestin peptide binding, flow cytometry; GST-fused beta2-adaptin appendage, R879A mutant. inhibition, % at 10 µM. 1,300 compounds, 2% hits. AID 504908;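 active means inhibition above a set limit, roughly 3 SD of non-fluorescent compound noise, cut at about 38% in these data; inactive means inhibition at or below that limit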;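 further: loss of bead fluorescence from 50 nM FITC arrestin peptide bound to appendage; 0% = negative control wells and 100% = excess unlabelled arrestin peptide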
# GST-FITC bead: counter-screen for beta-arrestin AP2 inhibitors: GST-GSH bead binding. inhibition, % at 10 µM. shares compounds with Arr AP2 block. 1,300 compounds, 2% hits. GST-fluorescein binding to GSH beads, fluorescence;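 active means inhibition above 50%, about 3 SD of the inhibition seen with non-fluorescent compounds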;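 further: fluorescein maleimide labelled GST captured on 4 micron glutathione beads; higher means more loss of bead fluorescence from quenching or blocked binding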
# Active calls of the source: *; . = no result shown.
SMILES,B2AR ag,Arr AP2 block,UHRF1 MBD2 ctr,Rin1 Abl inh,ABHD5 PLIN5 PPI,MBD2 inh,Arr AP2 CP1,GST-FITC bead
CN(C)c1ccc(C(=O)NC2CCCCN(Cc3ccc(Cl)cc3)C2=O)cc1 (stereo not drawn),.,.,-1.3,.,.,0.5,.,.
O=C(Nc1nnc(C2=COCCO2)o1)c1cccc(Br)c1,6.0,57.1*,-4.0,1.6,4.3,3.8,-2.9,-4.1
CCCCCOc1ccc(NC(=O)C2OC3OC(C)(C)OC3C3OC(C)(C)OC23)cc1 (stereo not drawn),-4.5,107.1*,-2.9,-0.9,-4.3,0.3,-0.3,10.1
COc1ccc(C(=O)Nc2ccc(N3CCN(C)CC3)cc2)cc1OC,10.7,65.1*,2.2,1.0,3.1,-2.5,4.0,3.6
C#CCOCCOCCOCCNc1nc(N2CCN(C(=O)[C@H](CCCCN)n3cc(CN)nn3)CC2)nc(N2CCN(C(=O)[C@H](CCCCN)n3cc([C@@H](N)[C@H](C)CC)nn3)CC2)n1,2.7,-0.6,11.7,-0.5,6.6,-2.9,.,.
CC(C)OC(=O)CSc1nc(Cc2ccccc2)nc2ccccc12,-0.9,71.3*,-5.1,-0.1,-2.0,-1.2,-10.5,0.1
CC(C)[C@H](N)C(=O)N[C@@H](Cc1ccccc1)C(=O)N1CCC2CCN(S(=O)(=O)c3ccccc3)CC21 (stereo partly drawn),.,.,4.4,.,.,2.9,.,.
Cc1nc(OCC(=O)c2ccc(Cl)cc2)c(C#N)c2c1COC(C)(C)C2,-5.3,90.5*,-1.1,0.0,0.9,-0.2,3.4,-3.0
O=C(Cn1cc(COc2ccc3ccc(=O)oc3c2)nn1)c1ccc(O)cc1,6.8,-17.9,8.5,-1.1,4.0,-6.0,.,.
CCN1CCCC1CN(Cc1cc2c(C)cc(C)cc2[nH]c1=O)C(=O)NC1CCCCC1 (stereo not drawn),-10.5,13.9,-1.4,3.8,2.4,-3.3,-6.1,-4.4
CCCCCCCCN1C(=O)N2Cc3cc(OC)ccc3C2CS1(=O)=O (stereo not drawn),.,.,0.9,.,.,-3.3,.,.
COc1ccccc1NS(=O)(=O)c1cccc(C(=O)NCC2(N(C)C)CCCCC2)c1,-3.7,3.1,-0.9,4.9,0.5,7.8,-1.1,-14.7
O=C(Nc1ccc(OC(F)F)cc1)c1cc(S(=O)(=O)N2CCOCC2)ccc1N1CCCC1,0.9,27.9,2.4,5.0,-2.4,2.3,0.6,2.0
c1ccc(CCNc2nnnn2-c2ccccc2)cc1,-5.9,3.9,0.5,-5.1,6.2,0.0,.,.
O=C(Nc1cc(Cl)ccc1-n1cncn1)c1ccccc1OC(F)F,-7.4,68.0*,-1.1,2.0,6.9,4.3,6.1,-5.7
Cc1cccc2cc(CN(CCN3CCCC3)C(=O)NC3CCCCC3)c(=O)[nH]c12,-4.8,12.8,0.9,0.1,2.5,-0.7,1.2,-8.6
CC(=O)NS(=O)(=O)c1cccnc1Nc1cccc(Cl)c1C,0.4,23.5,1.2,-0.6,-4.9,0.8,.,.
O=C1C[C@H](c2ccc3ccccc3c2)N=C2N1/C(=C\c1ccccc1)[C@@H](c1ccccc1C(F)(F)F)N2Cc1ccc2c(c1)OCO2,.,.,-3.0,.,.,-4.0,.,.
CC(=O)N[C@@H]1[C@@H](O)[C@@H]2OC(c3ccccc3)OC[C@H]2O[C@@H]1N=[N+]=[N-] (stereo partly drawn),1.1,56.2*,4.8,-0.8,6.3,-5.8,11.6,-3.0
CN(C)S(=O)(=O)c1ccc(Cl)c(NC(=O)COC(=O)C2CSC3(C)CCC(=O)N23)c1 (stereo not drawn),1.8,25.3,-0.2,0.0,-0.5,-0.9,1.2,11.7
CCOc1ccccc1CN1CCCC(C(=O)c2ccc(OC)c(OC)c2)C1 (stereo not drawn),-0.4,54.3*,2.2,-0.9,7.5,-2.5,-7.3,4.5
CC(OC(=O)c1ccc2ncsc2c1)C(=O)N(C)C1CCCCC1 (stereo not drawn),3.0,60.0*,-1.7,-4.2,0.3,-5.7,16.3,-8.5
COc1ccc(OC)c(/C=N/NC(=O)c2ccc(N(C)S(=O)(=O)c3ccccc3)cc2)c1,3.7,44.2,1.7,-0.4,1.3,4.6,.,.
Cn1c(N)c(C(=O)COC(=O)c2cccs2)c(=O)n(C)c1=O,-5.4,16.9,-0.2,-4.8,2.5,-1.3,1.4,1.9
COc1ccc(-c2cc(-c3nnc4sc(Cc5cccs5)nn34)[nH]n2)cc1,.,.,0.0,.,.,8.2,.,.
SMILES,B2AR ag,Arr AP2 block,UHRF1 MBD2 ctr,Rin1 Abl inh,ABHD5 PLIN5 PPI,MBD2 inh,Arr AP2 CP1,GST-FITC bead
COc1ccc(NC(=O)CCN(c2ccc(OC)cc2)S(=O)(=O)c2ccc(C)c(C)c2)cc1,-4.2,65.2*,-2.8,0.8,3.9,-2.0,3.0,-3.6
COc1ccc(C=Nn2c(-c3n[nH]c4c3CCC4)n[nH]c2=S)cc1OCc1ccccc1,.,.,1.7,.,.,0.6,.,.
O=C(Nc1ccc(Br)cc1)O[C@@H]1CC[C@@]23CCCN2C(=O)CCC[C@H]3C1,.,.,1.0,.,.,-2.0,.,.
CC(=O)N1CCN(c2ccc(NC(=O)c3ccc(OCc4ccccc4)cc3)cc2)CC1,2.1,99.9*,0.8,4.3,-0.1,4.0,-11.9,-8.3
CN(Cc1cccc(F)c1)C(=O)c1ccc(S(=O)(=O)N2CCOCC2)cc1,-2.1,62.8*,0.2,1.4,10.9,4.8,-4.2,-7.1
COc1ccccc1Nc1nc2c(C)cccc2cc1C#N,8.0,57.4*,-1.1,-5.5,8.4,2.9,-2.9,9.2
C[C@H]1[C@@H](OC(=O)Oc2ccc([N+](=O)[O-])cc2)CC[C@@]23CCCN2C(=O)CCC[C@@H]13,.,.,-1.0,.,.,4.2,.,.
CC(Cl)C(=O)N1CCC(C(=O)NCC2COc3ccccc3O2)CC1 (stereo not drawn),.,.,-0.2,.,.,2.0,.,.
Cc1ccc(-c2nn(-c3ccccc3)cc2C(=O)N2CCN(c3ccccn3)CC2)cc1,-20.1,56.6*,4.0,-1.6,1.8,1.7,12.5,-5.4
COc1cccc(C(=O)OCC(=O)c2c(N)n(C)c(=O)n(C)c2=O)c1,2.6,2.0,-3.5,-1.5,-1.6,2.0,-10.3,-4.0
Cc1ccc(N=Nc2c(N)nn3c(C)cc(C)nc23)cc1,-13.4,2.2,-7.6,-3.1,2.7,-7.2,.,.
Cc1ccc(-n2c(C)cc(C(=O)NS(=O)(=O)c3ccc(C)cc3)c2C)cc1,-21.6,-0.4,2.3,-2.0,5.0,2.5,.,.
CC1(C)Cc2c(sc3c2c(=O)n(Cc2ccccc2)c2nncn32)CO1,-5.5,62.2*,.,2.2,-6.0,.,8.2,-0.2
Cc1ccc(C(=O)CSc2ncn[nH]2)cc1,2.2,-1.4,-1.3,-3.9,-4.7,-0.6,.,.
O=C(c1cc2ccccc2o1)N1CCN(c2ccccn2)CC1,-3.4,58.6*,-2.4,-2.2,2.3,1.4,-0.3,-3.3
CC(C)Cn1c(N)c(C(=O)COC(=O)c2ccccc2C(=O)c2ccccc2)c(=O)n(C)c1=O,9.7,7.5,-2.7,0.2,-7.2,3.1,.,.
CC(C)CN1C(=O)[C@@]2(CC(=O)N(C)C2c2ccccc2)c2cc(-n3cc(CCc4ccccc4)nn3)ccc21 (stereo partly drawn),.,.,0.3,.,.,-1.8,.,.
COc1ccc(/C=C2\SC(=S)N(CCCC(=O)Nc3cc(C)on3)C2=O)cc1OC,0.6,76.0*,0.8,2.5,-13.8,2.2,-4.0,4.8
CCC(=O)Nc1c(C#N)c2nc3ccccc3nc2n1C1CCCCC1,6.7,75.1*,-0.6,-2.7,-4.8,-1.8,-2.9,-6.8
O=C(Nc1cccnc1Cl)c1noc2c1CCc1ccccc1-2,7.2,54.7*,-1.0,-1.3,7.8,-3.6,10.3,-15.8

# From PubChem BioAssay
